ChEMBL document CHEMBL1144429, “Computational strategies in discovering novel non-nucleoside inhibitors of HIV-1 RT” (J Med Chem, 2005)

Assays:
MT4 [1] = assay: Concentration required to reduce HIV-1-induced cytopathic effect in MT-4 cells; NA = not active; format: functional, cell-based, Homo sapiens
Outline: (§1)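 MT-4 cells infected with HIV-1. The read-out is protection against virus-induced cytopathic effect. EC50 is the concentration giving a 50% reduction of the cytopathic effect. Uninfected MT-4 cytotoxicity was run in parallel.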

MT4 [2] = assay: Cytotoxic concentration required to reduce MT-4 cell viability; format: functional; settings: Homo sapiens
Outline: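 Viability of MT-4 cells was measured with compound alone, in parallel with the HIV-1 cytopathic-effect assay. CC50 is the concentration reducing MT-4 cell viability by 50%.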

[3] = molecular target: Human immunodeficiency virus type 1 reverse transcriptase (Human immunodeficiency virus 1, UniProt Q72547); assay: Concentration required to inhibit in vitro RNA-dependent DNA polymerase activity of reverse transcriptase
Outline: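 Recombinant HIV-1 RT. RNA-dependent DNA polymerase activity was measured in vitro. IC50 is the concentration inhibiting this polymerase activity by 50%.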

MT4 [4] = assay: Concentration required to reduce HIV-1-induced cytopathic effect in MT-4 cells; format: functional, cell-based; settings: Homo sapiens; outline: as §1
MT4 [5] = assay: Ratio of CC50 to that of EC50; format: functional, Homo sapiens
Outline: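 Selectivity index is calculated as CC50/EC50. Both values come from the parallel MT-4 assays: cell viability for CC50 and protection from HIV-1-induced cytopathic effect for EC50.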

CCRF-CEM [6] = assay: Concentration required to protect CEM cells against Mutant K103N Strain; format: functional, cell-based; settings: Homo sapiens
Outline: (§2)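 CEM cell cultures were infected with mutant HIV-1 strains, each carrying a single NNRTI-resistance mutation in RT. EC50 is the concentration protecting CEM cells against HIV-induced cytopathogenicity by 50%.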

CCRF-CEM [7] = assay: Concentration required to protect CEM cells against Mutant L100I Strain; format: functional, cell-based; settings: Homo sapiens; outline: as §2
CCRF-CEM [8] = assay: Concentration required to protect CEM cells against Mutant E138K Strain; format: functional, cell-based; settings: Homo sapiens; outline: as §2
MT4 [9] = assay: Compound was tested for inhibition of the cytopathic effects of HIV-1 (IIIB) in MT-4 cells; format: functional, cell-based; settings: Homo sapiens
Outline: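 HIV-1-induced cytopathic effect measured in MT-4 cell cultures. EC50 is the concentration reducing the cytopathic effect by 50%. Cytotoxicity in MT-4 cells was run in parallel.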

CCRF-CEM [10] = assay: Concentration required to protect CEM cells against Mutant Y188H Strain; format: functional, cell-based; settings: Homo sapiens; outline: as §2
CCRF-CEM [11] = assay: Concentration required to protect CEM cells against Mutant Y181C Strain; format: functional, cell-based; settings: Homo sapiens; outline: as §2

SMILES | EC50 (MT4 [1]) | CC50 (MT4 [2]) [µM] | IC50 [3] [µM] | EC50 (MT4 [4]) [µM] | Ratio (MT4 [5]) | EC50 (CCRF-CEM [6]) [µM] | EC50 (CCRF-CEM [7]) [µM] | EC50 (CCRF-CEM [8]) [µM] | EC50 (MT4 [9]) [µM] | EC50 (CCRF-CEM [10]) [µM] | EC50 (CCRF-CEM [11]) [µM]
Oc1nc2ccc(Cl)cc2n1CC1CCCCC1 | Not Active | 9.5 | 50 | – | – | – | – | – | – | – | –
O=c1oc2ccc(Cl)cc2n1Cc1c(F)cccc1F | – | > 382 | 20 | 3.72 | >91 | – | – | – | – | – | –
O=c1[nH]c2ccc(Cl)cc2n1Cc1c(F)cccc1F | – | > 424 | 2.86 | 0.24 | >1766 | > 20 | 2 | 2.9 | 0.24 | > 20 | > 20
Oc1nc2ccc(Cl)cc2n1Cc1cccc2ccccc12 | – | 50 | 12.7 | 0.87 | 57 | – | – | – | – | – | –
Oc1nc2ccc(Cl)cc2n1Cc1c(Cl)cccc1Cl | – | 315 | 7.5 | 3.79 | 83 | – | – | – | – | – | –
Oc1nc2ccc(Cl)cc2n1Cc1ccc2ccccc2c1 | – | > 405 | 5.2 | 6.35 | >64 | – | – | – | – | – | –
CC(C)c1ccc(Cn2c(O)nc3ccc(Cl)cc32)cc1 | – | > 415 | 16.2 | 2.83 | >147 | – | – | – | – | – | –
Fc1cccc(F)c1C1SCc2nc3ccccc3n21 (configuration not stated) [THIAZOLOBENZIMIDAZOLE] | – | 50 | 24.6 | 1.1 | 45 | 15.6 | 3.12 | 1.73 | 1.39 | 4.16 | 13.8
Oc1nc2cc(Cl)ccc2n1Cc1c(F)cccc1F | – | > 424 | 60 | 29.6 | >14 | – | – | – | – | – | –
